In article PMC6044759 (ACS Omega, 2018):
Counter-ions that a name gives are not always drawn.

Assays:
MCF-7 cells = experiment: Live and dead assay by flow cytometry; type: cell-based, human; conditions: 15 nM, positive control, PI staining
Summary of the method: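 MCF-7 cells (0.8 × 10^6) were exposed to vehicle, 3 or 6 μM test compound, or 15 nM vinblastine (positive control) for 48 h. Cells were stained with propidium iodide and live and dead percentages were counted by flow cytometry. Values are mean ± SD of three experiments.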

[1] = cited from earlier work

Row | Structure (SMILES) | dead % (MCF-7 cells) [%] | live % (MCF-7 cells) [%] | Solubility in water [1]
1 | CC[C@]1(O)C[C@@H]2CN(CCc3c([nH]c4ccccc34)[C@@](C(=O)OC)(c3cc4c(cc3OC)N(C)[C@H]3[C@@](O)(C(=O)OC)[C@H](OC(C)=O)[C@]5(CC)C=CCN6CC[C@]43[C@@H]65)C2)C1 [Vinblastine, Vinblastine sulfate] | 83 ± 6 | 18 ± 6 | 
2 | COc1ccc(/C=C\c2cc(OC)c(OC)c(OC)c2)cc1O [CA-4, combretastatin A-4] |  |  | poorly soluble in water
